These results are taken from PMC4524557 (RSC advances, 2015).

In data set [1] the test system is Staphylococcus aureus USA300. Description: MIC determination. Type of data set: cell-based. Particulars: USA300, read-out: MIC SA.
For data set [2], the system named is Pseudomonas aeruginosa PAO1. Nature of the data set: MIC determination. Particulars: PAO1, read-out: MIC PA. The data set is classed as cell-based.
The subject of a further data set is Klebsiella pneumoniae. Description: MIC determination. The data set is classed as cell-based. The note with it: K. pneumoniae.
The subject of data set [3] is S. aureus USA400 biofilms. Nature of the data set: Inhibition of biofilm formation. The data set is classed as cell-based, Staphylococcus aureus. Particulars: USA400, all tested concentrations from 1.56 to 12.5 μM.
Data set [4] relates to S. aureus USA200 biofilms. Nature of the data set: Disruption of established 24 h biofilms. The note with it: USA200, at 6.25 μM. Type of data set: cell-based, Staphylococcus aureus.
The test system of data set [5] is S. aureus UAMS-1 biofilms. Nature of the data set: Disruption of established biofilms. Type of data set: cell-based, Staphylococcus aureus. The note with it: UAMS-1, at 6.25 μM.
The subject of data set [6] is S. aureus USA400 biofilms. Nature of the data set: Disruption of established 24 h biofilms. The data set is classed as cell-based, Staphylococcus aureus.
For data set [7], the system named is Staphylococcus aureus UAMS-1. Description: MIC determination. Type of data set: cell-based. The note with it: UAMS1, read-out: MIC UAMS-1.
In data set [8] the test system is S. aureus USA300 biofilms. Nature of the data set: Disruption of established 24 h biofilms. The data set is classed as cell-based, Staphylococcus aureus. Particulars: USA300 24 h biofilm. In outline: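 USA300 from log phase was grown in wells for 24 h at 37°C to form biofilms, then washed with saline. The 10X test compound, alone or with daptomycin or vancomycin, was added with fresh TSB for another 24 h at 37°C. In combinations the test compound ran 1.56-0.20 µM and the antibiotic 6.25-0.78 µM. Daptomycin medium had 2 mM Ca2+. Wells got fresh TSB plus XTT for 2 h at 37°C, then A450 was read as % of untreated biofilm.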

In data set [9] the test system is Staphylococcus aureus Mu50. Nature of the data set: MIC determination. Type of data set: cell-based. Particulars: MU50, read-out: MIC Mu50.
Data set [10] relates to Staphylococcus aureus USA200. Nature of the data set: MIC determination. The note with it: USA200, read-out: MIC USA200. The data set is classed as cell-based.
Data set [11] has as its system Staphylococcus aureus USA400. Nature of the data set: MIC determination. Type of data set: cell-based. The note with it: USA400, read-out: MIC USA400.
Data set [12] relates to S. aureus USA300 biofilms. Description: Inhibition of biofilm formation. Type of data set: cell-based, Staphylococcus aureus. Particulars: USA300, between 3.1 and 12.5 μM.
A further data set relates to biofilm. The note with it: lower concentrations ineffective; cited from earlier work.

Each structure is given as a SMILES string. In brackets after ≈: the same amount, converted by molar mass.

One may read the MIC as the lowest concentration that inhibits growth of the organism. In the case of `CN[C@H](CC(C)C)C(=O)N[C@H]1C(=O)N[C@@H](CC(N)=O)C(=O)N[C@H]2C(=O)N[C@H]3C(=O)N[C@H](C(=O)N[C@H](C(=O)O)c4cc(O)cc(O)c4-c4cc3ccc4O)[C@H](O)c3ccc(c(Cl)c3)Oc3cc2cc(c3O[C@@H]2O[C@H](CO)[C@@H](O)[C@H](O)[C@H]2O[C@H]2C[C@](C)(N)[C@H](O)[C@H](C)O2)Oc2ccc(cc2Cl)[C@H]1O` [Vancomycin], the MIC is 0.78 µM (≈ 1.13 µg/mL) in [1]; over 25 µM in [2]; over 12.5 µM in [7]; 1.56 µM (≈ 2.26 µg/mL) in data set [9]; 0.35 µM (≈ 0.507 µg/mL) in data set [10]; 0.78 µM (≈ 1.13 µg/mL) in [11]. The “MIC KP” value in the data set with Klebsiella pneumoniae is over 25 µM. In data set [3], the “inhibition of biofilm formation” value came out at 100%. In addition, the established biofilms disrupted is given as 80% in [4] and ~ 70% in data set [5]. Besides, the “concentration disrupting established biofilms” value in data set [6] is 6.2 to 12.5 µM. The biofilm disruption alone result in [8] (3.1 μM vancomycin by itself) is listed as “unable to completely disrupt the biofilm”. Further, the “biofilm disruption by combination” value in data set [8] (3.1 μM vancomycin with 0.20 μM C14-RRR) is “disrupt nearly all the biofilms”. Moreover, in data set [12], the “inhibition of biofilm growth” value was determined as 80%.
Take `CCCCCCCCCC(=O)N[C@@H](Cc1c[nH]c2ccccc12)C(=O)N[C@H](CC(N)=O)C(=O)N[C@@H](CC(=O)O)C(=O)N[C@@H]1C(=O)NCC(=O)N[C@@H](CCCN)C(=O)N[C@@H](CC(=O)O)C(=O)N[C@H](C)C(=O)N[C@@H](CC(=O)O)C(=O)NCC(=O)N[C@H](CO)C(=O)N[C@@H]([C@H](C)CC(=O)O)C(=O)N[C@@H](CC(=O)c2ccccc2N)C(=O)O[C@@H]1C` [Daptomycin]: the MIC in data set [1] was 0.78 µM (≈ 1.26 µg/mL); in data set [7] it was over 12.5 µM; in data set [9], 3.1 µM (≈ 5.02 µg/mL); in [10], 0.78 µM (≈ 1.26 µg/mL); in data set [11], 0.78 µM (≈ 1.26 µg/mL). Further, in data set [3], the “inhibition of biofilm formation” value is recorded as 100%. Besides, the established biofilms disrupted is reported as 80% in [4] and ~ 70% in data set [5]. Moreover, the “concentration disrupting established biofilms” value in [6] was in the range of 6.2 to 12.5 µM. In addition, the “concentration with anti-biofilm activity” value in the data set with biofilm is reported as 5 mg/mL. Moreover, in data set [12], the “inhibition of biofilm growth” value is reported as 80%.
